In publication PMC3597129 (The Journal of antimicrobial chemotherapy, 2008):
Where two headings read alike, the source gives them in different places.

Columns and labels:
[1] = 2NN study, cited from earlier work
[2] = Population pharmacokinetic model fitted to each study site separately; format: in vivo, human; conditions: split model, 1600/100 mg once daily; for Population predictions CL/F / Population predictions V/F: typical 70 kg male
In short: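 UK sampling: pre-dose to 12 h (24 h if once daily). Thailand: pre-dose to 24 h, 10–15 g fat meal. Plasma from heparinized blood was frozen at −70°C and assayed by HPLC-MS/MS or HPLC-UV. Nonlinear mixed-effects modelling used FO estimation; individual estimates were Bayesian post hoc.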

[3] = healthy volunteers, Phase I studies; cited from earlier work
[4] = for Individual predictions V/F / Population predictions V/F: 1600/100 mg once daily; for Population predictions V/F: typical 70 kg male

Cc1ccnc2c1NC(=O)c1cccnc1N2C1CC1 [nevirapine]
higher clearance compared with Thai and South African individuals ([1]; South American HIV patients): ~ 11% | higher clearance compared with Thai and South African individuals ([1]; Western HIV patients): ~28%

CC(C)(C)NC(=O)[C@@H]1C[C@@H]2CCCC[C@@H]2CN1C[C@@H](O)[C@H](Cc1ccccc1)NC(=O)[C@H](CC(N)=O)NC(=O)c1ccc2ccccc2n1 [saquinavir]
Individual predictions CL/F ([2]; Thailand): 22.8 L/h | Individual predictions V/F ([2]; Thailand): 184.1 L | Population predictions CL/F ([2]; Thailand): 26.7 L/h | Population predictions V/F ([2]; Thailand): 245.9 L | Individual predictions CL/F ([2]; UK): 79.4 L/h | Individual predictions V/F ([2]; UK): 278.8 L | Population predictions CL/F ([2]; UK): 89.0 L/h | Population predictions V/F ([2]; UK): 313.5 L | Individual predictions CL/F ([2]; Uganda): 59.0 L/h | Individual predictions V/F ([2]; Uganda): 400.2 L | Population predictions CL/F ([2]; Uganda): 49.8 L/h | Population predictions V/F ([2]; Uganda): 421.0 L | bioavailability F [3]: 0.039 | observed trough concentrations below target (MEC 0.1 mg/L), number ([4]; both, human, in vivo): 65 | decrease in F ([4]; fasted state compared with standardized meal): ~ 40% | D1 (duration of zero-order input) ([4]; full model): 3.08 h | IIV CL/F ([4]; full model): 41.4% | IIV D1 ([4]; full model): 17.8% | IIV V/F ([4]; full model): 41.6% | IIV lag-time ([4]; full model): 46.8% | IOV CL/F ([4]; full model): 57.3% | IOV V/F ([4]; full model): 37.3% | Lag-time ([4]; full model): 0.57 h | Residual error additive ([4]; full model): 0.26 mg/L | Residual error proportional ([4]; full model): 34.3% | V/F ([4]; full model, 1000/100 mg bid evening dose): 545 L | V/F ([4]; full model, 1000/100 mg bid morning dose): 324 L | V/F ([4]; full model, 1600/100 mg qd): 324 L | V/F ([4]; full model, 1600/100 mg qd Thailand): 379 L | V/F ([4]; full model, 1600/100 mg qd Uganda): 332 L | V/F ([4]; full model, 2000/100 mg qd): 324 L | Individual predictions V/F ([4]; full model, Thailand): 195.4 L | Population predictions V/F ([4]; full model, Thailand): 371.1 L | Individual predictions V/F ([4]; full model, UK): 272.9 L | Population predictions V/F ([4]; full model, UK): 317.2 L | Individual predictions V/F ([4]; full model, Uganda): 521.2 L | Population predictions V/F ([4]; full model, Uganda): 325.1 L | increase in F ([4]; high-fat meal (66 g fat) compared with standardized meal): ~ 80%
